ChEMBL document CHEMBL1124448, “Comparison of the biological effects of selected 5,8-dideazafolate analogues with their 2-desamino counterparts” (J Med Chem, 1989)

Assays:
L1210 [1] = experiment: Inhibition of the growth of methotrexate resistant L1210 leukemia/R 81 cells in culture; type: functional, cell-based; conditions: Mus musculus
In short: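 MTT viability assay, 48 h. Log-phase cells were plated at […] onto serial drug dilutions in RPMI 1640 with 10% fetal bovine serum, in 8% CO2, humidified. MTT (5 mg/mL stock) was added for 3 h and the formazan dissolved in 0.04 N HCl/2-propanol. A570 was read within 1 h. Each plate carried no-drug control and no-cell blank rows. IC50 determined.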

L1210 [2] = experiment: Inhibition of the growth of methotrexate sensitive L1210 leukemia/S cells in culture; type: functional, cell-based; conditions: Mus musculus
In short: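 MTT viability assay, 48 h. MTT (5 mg/mL stock) was added for 3 h and the formazan dissolved in 0.04 N HCl/2-propanol. A570 was read within 1 h. Each plate carried no-drug control and no-cell blank rows. IC50 determined.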

Thymidylate synthase = Thymidylate synthase (Mus musculus, UniProt P07607); experiment: Inhibition of L1210 leukemia thymidylate synthase (TS) enzyme; conditions: read-out: I50
Thymidylate synthase, sequence (P07607 whole entry): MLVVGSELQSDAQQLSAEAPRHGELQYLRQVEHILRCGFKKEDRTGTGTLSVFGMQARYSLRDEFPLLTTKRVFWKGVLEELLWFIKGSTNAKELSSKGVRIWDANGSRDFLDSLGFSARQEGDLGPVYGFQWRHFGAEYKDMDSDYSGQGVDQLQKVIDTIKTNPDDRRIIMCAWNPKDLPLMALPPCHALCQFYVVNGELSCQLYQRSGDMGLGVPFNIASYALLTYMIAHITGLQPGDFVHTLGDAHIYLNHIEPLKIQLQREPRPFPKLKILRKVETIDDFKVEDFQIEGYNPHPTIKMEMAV

Compound	IC50 (L1210 [1])	IC50 (L1210 [2])	IC50 (Thymidylate synthase)
Nc1nc(=O)c2cc(CSc3ccc(C(=O)NC(CCC(=O)O)C(=O)O)cc3)ccc2[nH]1 (stereo not given)	> 200 µM	7.6 µM	
Nc1nc(O)c2cc(COc3ccc(C(=O)NC(CCC(=O)O)C(=O)O)cc3)ccc2n1 (stereo not given)	39 µM	1.2 µM	
O=C(O)CCC(NC(=O)c1ccc(CNc2ccc3ncnc(O)c3c2)cc1)C(=O)O (stereo not given)	> 200 µM	0.53 µM	25 µM
C#CCN(Cc1ccc2ncnc(O)c2c1)c1ccc(C(=O)NC(CCC(=O)O)C(=O)O)cc1 (stereo not given)	75 µM	0.27 µM	
O=C(O)CCC(NC(=O)c1ccc(SCc2ccc3ncnc(O)c3c2)cc1)C(=O)O (stereo not given)	> 200 µM	1.3 µM	13.8 µM
O=C(O)CCC(NC(=O)c1ccc(OCc2ccc3ncnc(O)c3c2)cc1)C(=O)O (stereo not given)	> 200 µM	0.28 µM	49 µM
Nc1nc(=O)c2cc(NCc3ccc(C(=O)NC(CCC(=O)O)C(=O)O)cc3)ccc2[nH]1 (stereo not given)	> 200 µM	3.2 µM	
C#CCN(Cc1ccc2[nH]c(N)nc(=O)c2c1)c1ccc(C(=O)NC(CCC(=O)O)C(=O)O)cc1 (stereo not given)	116 µM		
CN(Cc1cnc2nc(N)nc(N)c2n1)c1ccc(C(=O)N[C@@H](CCC(=O)O)C(=O)O)cc1 [METHOTREXATE]	186 µM	0.0044 µM	
